Legend:
Rattus norvegicus [1] = assay: Mean excretion of chloride in conscious rats at a dose of 10 mg/kg given orally; assay type: ADME, organism-based; design: dose 10 mg/kg, route oral; settings: in vivo, po
Outline: (§1)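 Secondary dose-response in male Sprague-Dawley rats (~160 g), fasted and hydrated as in the primary screen. Oral gavage at 0.3-100 mg/kg in 25 mL/kg saline/0.5% CMC, three cages of two rats per dose. Urine collected 5 h; Na, K, Cl, HCO3 measured. Values are mean excretion (mequiv), compared with controls at P < 0.05.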

[2] = Diuretic activity at 40 mg/kg (screening dose-68.7 umol/kg) in […] in a one stage experiment; T/C = urine vol of treated rats / urine vol of control rats; assay type: functional
Outline: (§2)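 40 mg/kg given by gavage in 25 mL/kg 0.9% saline with 0.5% (carboxymethyl)cellulose. Four rats per agent, two per metabolism cage; 20 controls; 5 h urine. T/C = treated/control urine volume. Stage-1 T/C of 1.66 or more leads to stage 2; product T/C1·T/C2 of 3.34 or more counts as active.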

Rattus norvegicus [3] = assay: Mean excretion of potassium in conscious rats at a dose of 0.3 mg/kg given orally; assay type: ADME, organism-based; design: dose 0.3 mg/kg, route oral; settings: in vivo, po; outline: as §1
Rattus norvegicus [4] = species on record: Rattus norvegicus; assay: […]; assay type: ADME, organism-based, Urine; design: dose 1 mg/kg, route oral; settings: in vivo, po, 1 mg/kg
Outline: (§3)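 Dose-response test in male Sprague-Dawley rats of about 160 g, fasted 24 h, with water withheld 1½ h before and during the test. Each rat got a single gavage of 25 mL/kg 0.9% saline with 0.5% carboxymethylcellulose carrying the agent (0.3–100 mg/kg range). Rats were housed two per metabolism cage, and urine was collected for 5 h. Mean urine volume (mL) was compared with controls (P < 0.05).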

Rattus norvegicus [5] = assay: Mean excretion of chloride in conscious rats at a dose of 30 mg/kg given orally; assay type: ADME, organism-based; design: dose 30 mg/kg, route oral; settings: in vivo, po; outline: as §1
Rattus norvegicus [6] = assay: Mean excretion of […] in conscious rats at a dose of 1.0 mg/kg given orally; assay type: ADME, organism-based; design: dose 1 mg/kg, route oral; settings: in vivo, po
Outline: (§4)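 Male Sprague-Dawley rats, about 160 g, fasted 24 h and water withheld 1 1/2 h beforehand; food and water withheld during the test. Dosing by gavage with 25 mL/kg 0.9% saline containing 0.5% (carboxymethyl)cellulose, agent dissolved or suspended. Three cages of two rats each per dose, held in metabolism cages. Urine collected over 5 h. Volume given in mL, Na+ in mequiv. Significance versus control at P < 0.05.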

Rattus norvegicus [7] = assay: Mean excretion of potassium in conscious rats at a dose of 10 mg/kg given orally; assay type: ADME, organism-based; design: dose 10 mg/kg, route oral; settings: in vivo, po; outline: as §1
Rattus norvegicus [8] = assay: Mean excretion of potassium in conscious rats at a dose of 3.0 mg/kg given orally; assay type: ADME, organism-based; design: dose 3 mg/kg, route oral; settings: in vivo, po; outline: as §1
Rattus norvegicus [9] = assay: Mean excretion of Cl- in conscious rats at a dose of 0.3 mg/kg given orally; assay type: ADME, organism-based, Urine; design: dose 0.3 mg/kg, route oral; settings: in vivo, po; outline: as §3
Rattus norvegicus [10] = species on record: Rattus norvegicus; assay: […]; assay type: ADME, organism-based, Urine; design: dose 0.3 mg/kg, route oral; settings: in vivo, po, 0.3 mg/kg; outline: as §3
Rattus norvegicus [11] = species on record: Rattus norvegicus; assay: […]; assay type: ADME, organism-based, Urine; design: dose 100 mg/kg, route oral; settings: in vivo, po, 100 mg/kg; outline: as §4
Rattus norvegicus [12] = assay: Mean excretion of sodium in conscious rats at a dose of 100 mg/kg given orally; assay type: ADME, organism-based; design: dose 100 mg/kg, route oral; settings: in vivo, po; outline: as §4
Rattus norvegicus [13] = assay: Mean excretion of sodium in conscious rats at a dose of 3.0 mg/kg given orally; assay type: ADME, organism-based; design: dose 3 mg/kg, route oral; settings: in vivo, po; outline: as §4
Rattus norvegicus [14] = assay: Mean excretion of chloride in conscious rats at a dose of 100 mg/kg given orally; assay type: ADME, organism-based; design: dose 100 mg/kg, route oral; settings: in vivo, po; outline: as §1
Rattus norvegicus [15] = species on record: Rattus norvegicus; assay: […]; assay type: ADME, organism-based, Urine; design: dose 3 mg/kg, route oral; settings: in vivo, po, 3 mg/kg; outline: as §4
Rattus norvegicus [16] = assay: Mean excretion of potassium in conscious rats at a dose of 1.0 mg/kg given orally; assay type: ADME, organism-based; design: dose 1 mg/kg, route oral; settings: in vivo, po; outline: as §1
Rattus norvegicus [17] = assay: Mean excretion of potassium in conscious rats at a dose of 30 mg/kg given orally; assay type: ADME, organism-based; design: dose 30 mg/kg, route oral; settings: in vivo, po; outline: as §1
Rattus norvegicus [18] = assay: Mean excretion of potassium in conscious rats at a dose of 100 mg/kg given orally; assay type: ADME, organism-based; design: dose 100 mg/kg, route oral; settings: in vivo, po; outline: as §1
Rattus norvegicus [19] = assay: Mean excretion of chloride in conscious rats at a dose of 1.0 mg/kg given orally; assay type: ADME, organism-based; design: dose 1 mg/kg, route oral; settings: in vivo, po; outline: as §1
Rattus norvegicus [20] = assay: Mean excretion of chloride in conscious rats at a dose of 3.0 mg/kg given orally; assay type: ADME, organism-based; design: dose 3 mg/kg, route oral; settings: in vivo, po; outline: as §1
Rattus norvegicus [21] = assay: Mean excretion of sodium in conscious rats at a dose of 30 mg/kg given orally; assay type: ADME, organism-based; design: dose 30 mg/kg, route oral; settings: in vivo, po; outline: as §4
Rattus norvegicus [22] = assay: Mean excretion of sodium in conscious rats at a dose of 10 mg/kg given orally; assay type: ADME, organism-based; design: dose 10 mg/kg, route oral; settings: in vivo, po; outline: as §4
[23] = Diuretic activity at 40 mg/kg (screening dose-68.7 umol/kg) in […] in a two stage experiment; T/C1.2 = urine vol of treated rats / urine vol of control rats; assay type: functional; outline: as §2
Rattus norvegicus [24] = species on record: Rattus norvegicus; assay: […]; assay type: ADME, organism-based, Urine; design: dose 10 mg/kg, route oral; settings: in vivo, po, 10 mg/kg; outline: as §4
Rattus norvegicus [25] = assay: Mean excretion of sodium in conscious rats at a dose of 0.3 mg/kg given orally; assay type: ADME, organism-based; design: dose 0.3 mg/kg, route oral; settings: in vivo, po; outline: as §4
Rattus norvegicus [26] = species on record: Rattus norvegicus; assay: […]; assay type: ADME, organism-based, Urine; design: dose 30 mg/kg, route oral; settings: in vivo, po, 30 mg/kg; outline: as §4
[27] = Diuretic activity at 40 mg/kg (screening dose-73.8 umol/kg) in […] in a one stage experiment; T/C = urine vol of treated rats / urine vol of control rats; assay type: functional; outline: as §2
[28] = Diuretic activity at 40 mg/kg (screening dose-73.8 umol/kg) in […] in a two stage experiment; T/C1.2 = urine vol of treated rats / urine vol of control rats; assay type: functional; outline: as §2

SMILES	Mean excretion of Cl- (Rattus norvegicus [1]) [m equiv]	Mean excretion of K+ (Rattus norvegicus [3]) [m equiv]	Mean urine volume (Rattus norvegicus [4]) [mL]	Mean excretion of Cl- (Rattus norvegicus [5]) [m equiv]	Mean excretion of Na+ (Rattus norvegicus [6]) [m equiv]	Mean excretion of K+ (Rattus norvegicus [7]) [m equiv]	Mean excretion of K+ (Rattus norvegicus [8]) [m equiv]	Mean excretion of Cl- (Rattus norvegicus [9]) [m equiv]	Mean urine volume (Rattus norvegicus [10]) [mL]	Mean urine volume (Rattus norvegicus [11]) [mL]	Mean excretion of Na+ (Rattus norvegicus [12]) [m equiv]	Mean excretion of Na+ (Rattus norvegicus [13]) [m equiv]	Mean excretion of Cl- (Rattus norvegicus [14]) [m equiv]	Mean urine volume (Rattus norvegicus [15]) [mL]	Mean excretion of K+ (Rattus norvegicus [16]) [m equiv]	Mean excretion of K+ (Rattus norvegicus [17]) [m equiv]	Mean excretion of K+ (Rattus norvegicus [18]) [m equiv]	Mean excretion of Cl- (Rattus norvegicus [19]) [m equiv]	Mean excretion of Cl- (Rattus norvegicus [20]) [m equiv]	Mean excretion of Na+ (Rattus norvegicus [21]) [m equiv]	other results
CN(C)CCc1nnc2n1-c1ccc(Br)cc1C(c1ccccc1)=NC2	0.74	0.25	4.38	0.94	0.65	0.21	0.23	0.66	3.99	13	1.57	0.78	1.42	5.97	0.23	0.16	0.27	0.65	0.82	1	T/C 1 [2]: 2.98; Mean excretion of Na+ (Rattus norvegicus [22]): 0.68 m equiv; T/C 1.2 [23]: 7.84; Mean urine volume (Rattus norvegicus [24]): 5.9 mL; Mean excretion of Na+ (Rattus norvegicus [25]): 0.66 m equiv; Mean urine volume (Rattus norvegicus [26]): 8.44 mL
I.NCC(c1ccccc1)c1nnc2n1-c1ccc(Cl)cc1C(c1ccccc1)=NC2 (configuration not stated)	1.09	0.28	4.45	1.72	0.76	0.27	0.22	0.81	4.34	8.43	1.63	0.69	1.57	3.92	0.32	0.28	0.27	0.79	0.73	2.01	T/C 1 [27]: 2.53; T/C 1.2 [28]: 5.92; Mean excretion of Na+ (Rattus norvegicus [22]): 1.08 m equiv; Mean urine volume (Rattus norvegicus [24]): 6.21 mL; Mean excretion of Na+ (Rattus norvegicus [25]): 0.77 m equiv; Mean urine volume (Rattus norvegicus [26]): 10.47 mL
